Source: PMC7948434 (ACS Omega, 2021)
Positions of bridges follow the written chain, without caps; N, C: chain ends. Residues, ends and D or L forms follow the SMILES beside them. No end group written: not given here.

B1: N36 peptide derived from HIV-1 JR-FL gp41 (peptide)
chain: SGIVQQQNNLLRAIEAQQRMLQLTVWGIKQLQARVL
B2: fejerlectin (peptide)
peptide: RLCYMVLPCP
modifications: disulfide 3-9 (inferred)

Key:
[1] = tested on: gp41 6-HB (N36 and C34 peptides); experiment: ELISA for inhibiting gp41 6-HB formation; format: biochemical, HIV-1; details: read-out: IC50, gp41 6-HB formation; 2 μM N36, 2 μM C34, 37 °C, ELISA 450 nm; mean ± SD, n = 3
In short: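 2 μM N36 was preincubated with the test compound (5–50 μM) at 37 °C for 30 min, then with 2 μM C34 at 37 °C for another 30 min. The mixture went onto plates coated with 2 μg/mL rabbit anti-6-HB IgG. Detection used 1 μg/mL NC-1 mAb, biotin-anti-mouse IgG, streptavidin-HRP and TMB, stopped with 1 M H2SO4, read at A450. Mean ± SD, n = 3.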

[2] = tested on: HIV-1SF162, HIV-1NL4-3, and HIV-1_81A and NL4-3; experiment: time-of-addition assay, results in words for the viruses together; format: cell-based; details: AZT 45 nM, maraviroc 24 nM, AMD3100 50 nM
In short: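 TZM-bl cells (5 × 10^5/mL) were infected with HIV-1NL4-3, HIV-1SF162 or HIV-1 81A/NL4-3 at 100 TCID50 at 37 °C. Test compound (added as 25 μM) or control was introduced at 0, 0.5, 1, 2, 4, 6, 8 or 24 h post-infection. Medium was replaced at 24 h, and supernatant p24 antigen was measured at 48 h. Mean ± SD, n = 3.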

[3] = serum stability, HA activity after incubation in human serum; format: in vitro ADME; details: 3 h; method: human serum at 37 °C, read-out HA titer
In short: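 Test compound was held in human serum at 37 °C for 0–4 h before HA titration. Mouse erythrocytes were washed in Alsever's solution and used as a 2% (v/v) suspension in PBS pH 7.5. Twofold serial dilutions were made in V-bottom plates, with PBS as negative control. Titer is the reciprocal of the lowest concentration giving HA. Repeated at least three times.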

TZM-bl cells = experiment: cytotoxicity in vitro; format: cell-based; details: MTT, 48 h, 1 to 1000 μM, mean ± SD, n = 3
In short: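 TZM-bl cells, 2 × 10^4/well in DMEM with 10% FBS and 1% penicillin/streptomycin, were cultured 24 h, then exposed to the test compound (1–1000 μM) for 48 h. MTT (0.5 mg/mL) was applied for 4 h, and formazan was dissolved in DMSO and read at 570 nm. CC50 was computed from the dose series. Mean ± SD, n = 3.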

HIV-1SF162 = details: 1SF162, 48 h
HIV-1NL4-3 = details: 1NL4-3, 48 h
HIV-1_81A and NL4-3 = details: 1 81A and NL4-3, 48 h
[4] = tested on: HIV-1JR-FL pseudotyped virus; details: 72 h
[5] = tested on: HIV-1HXB2 pseudotyped virus; details: 72 h
gp41 = details: cited from earlier work
HIV-1 = details: cited from earlier work
fejerlectin = biological target: B2; experiment: SPR
[6] = biological target: B1; experiment: ELISA

Molecule: COc1ccc(S(=O)(=O)O)cc1N=Nc1c(S(=O)(=O)O)cc2cc(Nc3nc(Nc4ccccc4)nc(Nc4cc(C)c(N=Nc5cc(S(=O)(=O)O)cc6cc(S(=O)(=O)O)cc(O)c56)cc4OC)n3)ccc2c1O [ADS-J1]
- IC50 [1]: 1530 ± 480 nM

Molecule: c1cc(CN2CCCNCCNCCCNCC2)ccc1CN1CCCNCCNCCCNCC1 [AMD3100]
- anti-HIV activity when added 8 h after infection [2]: significantly decreased 8 h after infection

Molecule: Cc1cn([C@H]2C[C@H](N=[N+]=[N-])[C@@H](CO)O2)c(=O)[nH]c1=O [AZT, zidovudine]
- anti-HIV activity when added 8 h after infection [2]: still had high antiviral activity when added 8 h after infection

Molecule: CSCC[C@@H]1NC(=O)[C@H](Cc2ccc(O)cc2)NC(=O)[C@@H](NC(=O)[C@H](CC(C)C)NC(=O)[C@@H](N)CCCNC(=N)N)CSSC[C@@H](C(=O)N2CCC[C@H]2C(=O)O)NC(=O)[C@@H]2CCCN2C(=O)[C@H](CC(C)C)NC(=O)[C@H](C(C)C)NC1=O [fejerlectin, RLCYMVLPCP] (H-RLCYMVLPCP-OH; disulfide 3-9)
- stability of HA activity in human plasma [3]: stable for 3 h in human plasma
- CC50 (TZM-bl cells): 182490 ± 9350 nM
- IC50 (HIV-1SF162): 2170 ± 1030 nM
- IC50 (HIV-1NL4-3): 1430 ± 340 nM
- IC50 (HIV-1_81A and NL4-3): 2800 ± 370 nM
- EC50 [4]: 4200 ± 960 nM
- EC50 [5]: 9630 ± 2300 nM

Molecule: O=C(CCc1ccc(O)cc1)c1c(O)cc(O[C@@H]2O[C@H](CO)[C@@H](O)[C@H](O)[C@H]2O)cc1O [trilobatin]
- HIV-1 entry/fusion inhibition via gp41 NHR (gp41): inhibited HIV-1 entry/fusion by binding the gp41 NHR region and blocking the formation of fusion-active 6-HB

Molecule: caerin 1.1
- suppression of HIV proliferation (HIV-1): suppress HIV proliferation by direct inactivation

Molecule: maraviroc
- anti-HIV activity when added 8 h after infection [2]: significantly decreased 8 h after infection

Molecule: retrocyclin-1
- protection of cells from HIV-1 infection (HIV-1): protect cells from HIV-1 infection by binding with high affinity to gp120, CD4, and galactosylceramide

Molecule: sifuvirtide
- anti-HIV-1 activity by inhibiting 6-HB formation (gp41): potent anti-HIV-1 activity by inhibiting 6-HB formation

Molecule: B1
- Kd (fejerlectin): 466000 nM

Molecule: B2
- IC50 [6]: 2610 nM
